Test results: paper PMC6119551 (Neuropharmacology, 2018)

Tests used:
male rats [1] = experiment: Body temperature via implanted transponder; type: in vivo, rat; conditions: sc, all doses tested, 15-120 min post-injection
[2] = biological target: 5-HT2A receptors in rat brain tissue (Rattus norvegicus, UniProt P14842); experiment: [3H]M100907 radioligand binding in rat brain tissue
[3] = ref Eshleman et al. (2014); cited from earlier work
male rats [4] = experiment: Wet dog shakes; type: in vivo, rat; conditions: sc; for Doses significantly increasing summed WDS vs vehicle: Bonferroni p<0.05
Summary of the method: (§1)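 Male Sprague-Dawley rats (250–300 g) with ≥2 weeks of acclimation, one sc injection per weekly session of saline or one of 4 doses (1.0 mL/kg), N=9/group. Dose ranges were 0.03–1.0, 0.01–0.3 or 0.1–3.0 mg/kg depending on compound. WDS and BMC were counted by a non-blind rater in eight 90-s periods every 15 min and summed. ED50 came from nonlinear regression of score versus log dose on the rising phase.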

5-HT2A receptor [5] = conditions: ref Eshleman et al. (2014); cited from earlier work
human 5-HT2C receptors = biological target: T1, human 5-HT2C receptors (Homo sapiens, UniProt P28335); experiment: Calcium mobilization, HEK293 cells expressing human 5-HT2C; type: cell-based; conditions: for Emax: HEK293, read-out: 5-HT2C Mobilization of Calcium % Emax
T1 sequence (P28335 33-458): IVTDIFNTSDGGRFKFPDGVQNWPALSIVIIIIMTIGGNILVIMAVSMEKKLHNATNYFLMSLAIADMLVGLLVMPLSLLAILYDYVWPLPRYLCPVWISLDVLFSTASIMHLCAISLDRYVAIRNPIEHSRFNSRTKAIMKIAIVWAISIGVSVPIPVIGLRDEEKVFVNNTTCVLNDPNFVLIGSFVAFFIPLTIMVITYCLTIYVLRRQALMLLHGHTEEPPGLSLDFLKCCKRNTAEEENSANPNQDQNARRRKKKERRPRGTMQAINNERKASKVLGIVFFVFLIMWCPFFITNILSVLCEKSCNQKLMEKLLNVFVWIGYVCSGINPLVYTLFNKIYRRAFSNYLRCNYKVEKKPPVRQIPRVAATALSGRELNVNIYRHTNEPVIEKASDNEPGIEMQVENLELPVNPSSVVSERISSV

human 5-HT2A receptors [6] = biological target: T2, human 5-HT2A receptors (Homo sapiens, UniProt P28223); experiment: Calcium mobilization, HEK293 cells expressing human 5-HT2A; type: cell-based; conditions: for Fold more potent than NBOMe counterpart in 5-HT2A-mediated calcium mobilization: 2C-C vs 25C-NBOMe, 2C-I vs 25I-NBOMe; for Emax: HEK293, read-out: 5-HT2A Mobilization of Calcium %Emax
male rats [7] = experiment: Back muscle contractions; type: in vivo, rat; conditions: sc; for Doses significantly increasing summed BMC vs vehicle: rats, Bonferroni p<0.05; for Rat BMC ED50: summed BMC over 2 h, rising phase of dose-effect function
Summary of the method: as §1

5-HT2A receptor [8] = conditions: ref Eshleman et al. (2014); cited from earlier work; remark: listed apart in the source
mice [9] = conditions: sc, ref Halberstadt and Geyer, 2014; cited from earlier work
human 5-HT2A receptors [10] = biological target: T2, human 5-HT2A receptors; conditions: 25C-NBOMe vs 2C-C, 25I-NBOMe vs 2C-I; ref Rickli et al., 2015; cited from earlier work
mice [11] = conditions: ref Gatch et al., 2017; cited from earlier work
rats = conditions: cited from earlier work
male rats [12] = experiment: M100907 antagonism of agonist-induced WDS and BMC; type: in vivo, rat
Summary of the method: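 Male Sprague-Dawley rats got sc M100907 (0.1 mg/kg in 1:9 DMSO:saline) or its vehicle 30 min before sc agonist or saline, with agonists at fixed doses of 0.03–1.0 mg/kg. Summed WDS and BMC came from eight 90-s observations at 15-min intervals by a non-blind rater. Rats were tested weekly, N=9/group, by Bonferroni comparison with Veh/Veh.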

5-HT2A = conditions: ref Marek and Aghajanian, 1994; cited from earlier work
[13] = 0.1 mg/kg M100907 30 min before 0.03 mg/kg 25C-NBOMe
[14] = 0.1 mg/kg M100907 30 min before 0.1 mg/kg 25I-NBOMe
[15] = 0.1 mg/kg M100907 30 min before 0.3 mg/kg 2C-C
[16] = 0.1 mg/kg M100907 30 min before 1.0 mg/kg 2C-I
[17] = 0.1 mg/kg M100907 30 min before 1.0 mg/kg DOI sc

5-HT2A receptors in rat brain tissue, sequence (P14842 whole entry): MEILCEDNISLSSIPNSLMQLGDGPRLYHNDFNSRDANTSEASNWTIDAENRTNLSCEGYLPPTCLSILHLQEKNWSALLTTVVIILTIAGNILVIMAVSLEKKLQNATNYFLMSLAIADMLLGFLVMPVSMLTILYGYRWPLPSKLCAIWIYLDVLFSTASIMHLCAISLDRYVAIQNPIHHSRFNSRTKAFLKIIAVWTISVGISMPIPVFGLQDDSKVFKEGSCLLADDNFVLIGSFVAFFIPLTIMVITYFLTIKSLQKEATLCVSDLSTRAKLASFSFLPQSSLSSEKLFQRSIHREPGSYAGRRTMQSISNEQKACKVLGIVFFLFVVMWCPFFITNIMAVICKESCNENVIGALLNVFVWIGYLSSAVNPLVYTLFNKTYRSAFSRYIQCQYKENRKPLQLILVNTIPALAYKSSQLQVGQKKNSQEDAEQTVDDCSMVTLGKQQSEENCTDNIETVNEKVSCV
T2 sequence (P28223 whole entry): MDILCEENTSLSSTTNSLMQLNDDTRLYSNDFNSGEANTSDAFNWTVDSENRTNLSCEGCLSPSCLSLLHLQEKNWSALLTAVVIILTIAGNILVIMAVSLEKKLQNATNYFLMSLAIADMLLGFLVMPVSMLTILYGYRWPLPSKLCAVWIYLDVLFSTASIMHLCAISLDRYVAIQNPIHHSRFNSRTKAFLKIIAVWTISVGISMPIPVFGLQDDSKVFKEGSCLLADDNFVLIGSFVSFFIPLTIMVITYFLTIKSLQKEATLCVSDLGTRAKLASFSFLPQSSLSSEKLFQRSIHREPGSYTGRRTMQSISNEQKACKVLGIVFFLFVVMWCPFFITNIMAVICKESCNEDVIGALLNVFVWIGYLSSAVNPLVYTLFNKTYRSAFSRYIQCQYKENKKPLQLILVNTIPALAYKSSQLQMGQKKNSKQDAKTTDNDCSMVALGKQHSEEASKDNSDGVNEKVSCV

| SMILES | Effect on body temperature (male rats [1]) | IC50 [2] | Doses significantly increasing summed WDS vs vehicle (male rats [4]; rats) | Functional activity in the [3H]AA assay (5-HT2A receptor [5]) | EC50 (human 5-HT2C receptors) | Emax (human 5-HT2C receptors) | EC50 (human 5-HT2A receptors [6]) | Fold more potent than NBOMe counterpart in 5-HT2A-mediated calcium mobilization (human 5-HT2A receptors [6]) | Emax (human 5-HT2A receptors [6]) | Doses significantly increasing summed BMC vs vehicle (male rats [7]) | Functional activity in the IP assay (5-HT2A receptor [8]) | ED50 in the head twitch assay (mice [9]) | Rat BMC ED50 (male rats [7]) | Fold greater affinity for human 5-HT2A receptors than 2C counterpart (human 5-HT2A receptors [10]) | Effect on locomotor activity (mice [11]) | further results |
| --- | --- | --- | --- | --- | --- | --- | --- | --- | --- | --- | --- | --- | --- | --- | --- | --- |
| COc1cc(CCN)c(OC)cc1Cl [Compound 2C-C, 2-(4-chloro-2,5-dimethoxyphenyl)ethanamine] | failed to significantly alter body temperature at any dose tested | 308 ± 21.6 nM | Significant stimulation of both behaviors occurred after administration of 0.3, 1.0, and 3.0 mg/kg doses | full agonist | 77.6 ± 5.5 nM | 29% | 4.57 ± 0.5 nM | 13 fold | 95% | Significant stimulation of both behaviors occurred after administration of 0.3, 1.0, and 3.0 mg/kg doses | full agonist | – | – | – | – | Substitution for MDMA in drug discrimination [3]: fully substitutes |
| COc1cc(CCN)c(OC)cc1I [Compound 2C-I, 2-(4-iodo-2,5-dimethoxyphenyl)ethanamine] | failed to alter body temperature at any dose tested | 125 ± 13 nM | Significant stimulation of shaking behavior ocurred after 1.0 and 3.0 mg/kg doses | antagonist | 47.2 ± 6.7 nM | 28% | 3.97 ± 0.7 nM | 8 fold | 89% | increases in BMC occurred after 0.3, 1.0, and 3.0 mg/kg doses | agonist | 0.83 mg/kg | 0.192 ± 0.060 mg/kg | – | – | Substitution for prototypical hallucinogens like LSD in drug discrimination [3]: fully substitutes |
| COc1cc(CCNCc2ccccc2OC)c(OC)cc1Cl [Compound 25C-NBOMe, 2-(4-chloro-2,5-dimethoxyphenyl)-N-[(2-methoxyphenyl)methyl]ethanamine] | did not significantly alter body temperature at any dose tested | 8.7 ± 1 nM | Significant stimulation of shaking behavior occured after 0.03 and 0.1 mg/kg doses | – | 178 ± 25 nM | 60% | 61.7 ± 3.5 nM | – | 104% | stimulation of contractions occured after 0.03, 0.1 and 0.3 mg/kg doses | – | – | – | 18 fold | dose-dependently reduced locomotor activity | DOM-appropriate responding (rats; dose of 0.03 mg/kg, ref Gatch and colleagues (2017)): < 20%; Substitution for DOM in drug discrimination (rats; ip, ref Gatch et al., 2017): fully substituted; Substitution for MDMA in drug discrimination (rats; ip, ref Gatch et al., 2017): only partially substituting |
| COc1cc(CCNCc2ccccc2OC)c(OC)cc1I [Compound 25I-NBOMe, 2-(4-iodo-2,5-dimethoxyphenyl)-N-[(2-methoxyphenyl)methyl]ethanamine] | did not significantly alter body temperature at any dose tested | 3.9 ± 0.4 nM | Significant increases in shakes occured after the 0.1 and 0.3 mg/kg doses | – | 88.9 ± 11 nM | 70% | 34.7 ± 4.2 nM | – | 108% | increases in contractions occurred after the 0.03, 0.1, and 0.3 mg/kg doses | – | 0.08 mg/kg | 0.037 ± 0.011 mg/kg | 6 fold | dose-dependently reduced locomotor activity | Fold more potent than 2C-I at eliciting head twitch behavior (mice [9]): about 10 fold; Fold more potent than 2C counterpart in inducing WDS (male rats [4]; rats, 25C-NBOMe vs 2C-C, 25I-NBOMe vs 2C-I): 10 fold; Rat WDS ED50 (male rats [4]; summed WDS over 2 h, rising phase of dose-effect function): 0.062 ± 0.026 mg/kg |
| COc1cccc([C@H](O)C2CCN(CCc3ccc(F)cc3)CC2)c1OC [Compound M100907, (R)-(2,3-dimethoxyphenyl){1-[2-(4-fluorophenyl)ethyl]-4-piperidinyl}methanol] | – | – | – | – | – | – | – | – | – | – | – | – | – | – | – | Effect on BMC induced by 25C-NBOMe (male rats [12]; [13]): significantly decreased; Effect on WDS induced by 25C-NBOMe (male rats [12]; [13]): significantly decreased WDS; Effect on BMC induced by 25I-NBOMe (male rats [12]; [14]): decreased; Effect on WDS induced by 25I-NBOMe (male rats [12]; [14]): decreased WDS; Effect on BMC induced by 2C-C (male rats [12]; [15]): decreased; Effect on WDS induced by 2C-C (male rats [12]; [15]): decreased WDS; Effect on BMC induced by 2C-I (male rats [12]; [16]): decreased; Effect on WDS induced by 2C-I (male rats [12]; [16]): decreased WDS; Effect on BMC induced by DOI (male rats [12]; [17]): significantly decreased shakes and contractions; Effect on WDS induced by DOI (male rats [12]; [17]): significantly decreased shakes and contractions; Selectivity for 5-HT2A over 5-HT2C and other receptor subtypes (5-HT2A): more than 100 fold |
| COc1cc(CC(C)N)c(OC)cc1I (stereo not drawn) [DOI, 1-(4-iodo-2,5-dimethoxyphenyl)propan-2-amine, reference compound] | no significant effects on body temperature at any dose tested | 56.1 ± 4.9 nM | significant increases in both behaviors occurring after 0.1, 0.3, and 1.0 mg/kg | – | 47.7 ± 3 nM | 50% | – | – | 109% | significant increases in both behaviors occurring after 0.1, 0.3, and 1.0 mg/kg | – | – | – | – | – | – |
